According to publication PMC5753398 (Journal of the American Chemical Society, 2017):
One block for each compound: values may come before it.

Legend:
[1] = system: Shh-mediated Hedgehog signaling (Gli-controlled Firefly luciferase) in NIH3T3 cells; assay: Gli-reporter dual luciferase assay in Shh-N-stimulated NIH3T3 cells; format: cell-based, mouse
[2] = system: Shh / Hedgehog pathway activation; settings: read-out: IC50, Shh inhibitory activity in vitro and in cells; similar cell-based assay; cited from earlier work
[3] = system: GST-Shh, GST-Ihh, or GST-Dhh; assay: Competition assay for Hh analog selectivity; format: binding, human; settings: 10 μM robotnikinin + 400 nM FLAG-HL2-m5
In short: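 Competition format: PBS containing 10 μM competitor plus 400 nM FLAG-tagged macrocyclic peptide (recombinant, E. coli) added to wells coated with GST-Shh, GST-Ihh or GST-Dhh (E. coli BL21(DE3)-expressed, Ni-NTA purified). Wells then developed by HRP anti-FLAG antibody, o-phenylenediamine/urea peroxide substrate (pH 5.0) and A450. Relative affinity = (1 − % inhibition)GST-Hh/(1 − % inhibition)GST-Shh. Triplicate, mean and SD.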

Shh/Patched interaction = settings: read-out: IC50 for inhibition of the Shh/Patched interaction in vitro; ref 25a; cited from earlier work

Compound: CC1=C2C[C@H]3[C@@H](CC=C4C[C@@H](O)CC[C@@]43C)[C@@H]2CC[C@]12O[C@@H]1C[C@H](C)CN[C@H]1[C@H]2C [cyclopamine]
Inhibition of Shh-induced luminescence ([1]; 10 μM, assay validation): full inhibition

Compound: c1ccc2c(Oc3nc(Nc4ccc(N5CCOCC5)cc4)c4ncn(C5CCCCC5)c4n3)cccc2c1 [purmorphamine]
Effect on signaling pathway in HL2-m5-treated cells ([1]; 5 μM purmorphamine added to cells treated with 10 μM HL2-m5): restored activation

Affinity toward Ihh and Dhh relative to Shh [3]: significantly lower affinity
Compound: O=C(C[C@@H]1C/C=C/CCC(=O)O[C@H](c2ccccc2)CNC1=O)NCc1ccc(Cl)cc1 [robotnikinin]
IC50 [2]: ~15 µM

Compound: Ac-TLDDMEEMDGLSD-NH2 [L2-pep]
Inhibitory activity in Gli-reporter assay ([1]; concentrations up to 30 μM, identical conditions): no inhibitory activity

Compound: HHIP370–390: linear HHIP L2-derived peptide from the literature (GDGMITLDDMEEMDGLSDFTG; UniProt Q96QV1 370-390, looked up, fragment)
IC50 (Shh/Patched interaction): 150 µM
